# Assay results pooled from the literature.
# CDK4 with cyclin D3: Cyclin-dependent kinase 4, with cyclin D3 (CDK4, Homo sapiens, UniProt P11802)
# CDK4 with cyclin D1: Cyclin-dependent kinase 4, with cyclin D1 (CDK4, Homo sapiens, UniProt P11802)
# CDK4: Cyclin-dependent kinase 4 (CDK4, Homo sapiens, UniProt P11802)
target,test,conditions,measurement,value,Compound
CDK4 with cyclin D3,binding,1 µM,remaining binding,89%,CN1CCN(C(=O)c2ccc(NC(=O)Nc3ccc(N(C)c4ccnc(Nc5ccc(CS(C)(=O)=O)cc5)n4)cc3)cc2)CC1
CDK4 with cyclin D3,"binding, competition with immobilised ligand",1 µM,remaining binding,96%,C[C@]1(O)CCCN(c2nc(Nc3ccc(S(=O)(=O)N[C@H]4CC[C@H](CN5CCN(c6ccc(C7CCC(=O)NC7=O)cc6F)CC5)CC4)cc3F)ncc2C(F)(F)F)C1 (stereo partly drawn)
CDK4 with cyclin D3,binding,1 µM,remaining binding,100%,Cc1ccc(NC(=O)c2ccnc(C(F)(F)F)c2)cc1-c1cc(OCCO)nc(N2CCOCC2)c1
CDK4 with cyclin D1,"binding, competition with immobilised ligand",0.5 µM,remaining binding,100%,CCCCC(=O)Nc1ccc(-c2ccc3ncn(CCC)c(=O)c3c2)cn1
CDK4 with cyclin D1,binding,0.1 µM,remaining binding,48%,C1=C/COCc2cc(ccc2OCCN2CCCC2)Nc2nccc(n2)-c2cccc(c2)COC/1
CDK4,"binding, competition with immobilised ligand",1 µM,remaining binding,93%,C[C@]1(O)CCCN(c2nc(Nc3ccc(S(=O)(=O)N[C@H]4CC[C@H](CN5CCN(c6ccc(C7CCC(=O)NC7=O)cc6F)CC5)CC4)cc3Cl)ncc2C(F)(F)F)C1 (stereo partly drawn)
CDK4,"enzyme activity, inhibitor",1 µM,inhibition,0%,CC#CC(=O)N1CCC[C@H]1c1nc(-c2ccc(C(=O)Nc3ccccn3)cc2)c2c(N)nccn12
CDK4,"binding, competition with immobilised ligand",1 µM,remaining binding,71%,CNS(=O)(=O)c1ccc(Nc2ncc(C(F)(F)F)c(N3CCC[C@](C)(O)C3)n2)c(C)c1
CDK4 with cyclin D1,"enzyme activity, inhibitor",1 µM,inhibition,0%,C=CC(=O)N1CCC([C@@H]2CCNc3c(C(N)=O)c(-c4ccc(Oc5ccccc5)cc4)nn32)CC1
CDK4 with cyclin D3,binding,1 µM,remaining binding,74%,COc1ccc2[nH]c3c4[nH]c5ccc(OC)cc5c4c4c(c3c2c1)C(=O)NC4=O
CDK4 with cyclin D1,"enzyme activity, inhibitor",1 µM,inhibition,4%,CO[C@@H]1[C@H](N(C)C(=O)c2ccccc2)C[C@H]2O[C@]1(C)n1c3ccccc3c3c4c(c5c6ccccc6n2c5c31)C(=O)NC4
CDK4 with cyclin D3,"enzyme activity, inhibitor",1 µM,activity vs control,102%,CC(C)S(=O)(=O)c1ccc2nccc(Nc3ccc4sc(C5CCCC5)nc4c3)c2c1
